For this test, the target named is T1, HPA (Helix pomatia, UniProt Q2F1K8).
T1 sequence (Q2F1K8 20-121): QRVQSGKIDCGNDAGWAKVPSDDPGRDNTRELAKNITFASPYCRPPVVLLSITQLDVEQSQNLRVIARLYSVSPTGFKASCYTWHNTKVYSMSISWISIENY
The experiment in a line: Fluorescent microarray competition: Alexa Fluor 647-labeled HPA. The test is classed as biochemical. To be noted: IC50,microarray (μM); SEM. A digest of the protocol: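 Glycoconjugates spotted in triplicate on NHS-coated glass slides from PBS pH 8.5 with 5% glycerol. Slides held 17−20 h at 70% humidity, then blocked 1 h at 37 °C in ethanolamine/boric acid/Tween 20 buffer pH 8.5. Probing in 16-well masks under slow agitation, then Tween-PBS washes. Scanned at 635 nm excitation. Mean fluorescence fitted against log competitor concentration.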

Structures are written as SMILES. “And” between values parts separate entries of the source, which are not always exact repeats. Identical values can stand only once.

Take `CC(=O)N[C@H]1C(O)O[C@H](CO)[C@H](O)[C@@H]1O` (stereo partly drawn) [GalNAc, N-acetyl-D-galactosamine]: the IC50 was 180 µM and 301 µM and 687 µM and 449 µM.

The values are drawn from article PMC6210076 (ACS Omega, 2018).
